Experimental data published in ChEMBL document CHEMBL1152640, “Synthesis and antiproliferative evaluation of 6-arylindeno[1,2-c]quinoline derivatives” (Bioorg Med Chem, 2009).
Calls of active or inactive are those of the source. The calls are words filed in the database; no cut-off is given here.

Columns and labels:
A549 [1] = assay: Cell cycle arrest in human A549 cells assessed as accumulation at subG1 phase at 5.0 uM after 24 hrs by flow cytometry; type: functional
Summary of the method: (§1)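 A549 cells were exposed to DMSO or compound at 0.1, 1.0, 5.0 or 10.0 µM for 24 h. Cells were harvested, rinsed in PBS, fixed in 70% ethanol and stored at −20 °C. Staining used propidium iodide solution with 0.2 mg/mL RNase and 0.1% Triton X-100, at least 30 min at room temperature in the dark. Cell-cycle phases were read by flow cytometry.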

[2] = Antiproliferative activity against human H1299 cells after 72 hrs by XTT assay; type: functional; conditions: NCI-H1299, 72 h
Summary of the method: (§2)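 Cells were grown as monolayers in DMEM with 10% FBS, penicillin, streptomycin and amphotericin at 37 °C and 5% CO2. Plating was 5×10³ cells/well, with treatment for 72 h in 10% FBS medium, a medium change, then another day. XTT (1 mg/mL) plus PMS in serum-free medium was added for 4 h at 37 °C and read at 492 nm. Growth was taken as % of control (mean of n = 3). GI50 was taken from the linear portion of the curve as the 50% absorbance reduction.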

A549 [3] = assay: Antiproliferative activity against human A549 cells after 72 hrs by XTT assay; type: functional; conditions: A549, 72 h; summary of the method: as §2
HepG2 = assay: Antiproliferative activity against human HepG2 cells after 72 hrs by XTT assay; type: functional; conditions: HepG2, 72 h; summary of the method: as §2
A549 [4] = assay: Cell cycle arrest in human A549 cells assessed as accumulation at S phase at 5.0 uM after 24 hrs by flow cytometry; type: functional; summary of the method: as §1
A549 [5] = assay: Cell cycle arrest in human A549 cells assessed as accumulation at S phase at 1.0 uM after 24 hrs by flow cytometry; type: functional; summary of the method: as §1
A549 [6] = assay: Cell cycle arrest in human A549 cells assessed as accumulation at G1 phase at 1.0 uM after 24 hrs by flow cytometry; type: functional; summary of the method: as §1
A549 [7] = assay: Induction of apoptosis in human A549 cells assessed as shrinkage in microtubule network at 1.0 uM after 24 hrs by immunofluorescence; type: functional, cell-based
Summary of the method: (§3)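 A549 cells on cover glasses were treated for 24 h, then fixed in 4% paraformaldehyde for 1 h. Glycine-PBS wash, then permeabilization with 2% FBS and 0.4% Triton X-100 for 15 min. Cells were stained with anti-β-tubulin monoclonal (1:1000, 4 °C overnight), then FITC anti-mouse IgG (1:200, 1 h, room temperature). DAPI was added for nuclei, and imaging was by confocal laser scanning microscopy.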

A549 [8] = assay: Induction of apoptosis in human A549 cells assessed as apoptotic bodies after 24 hrs by fluorescence microscopy; type: functional, cell-based; summary of the method: as §3
A549 [9] = assay: Induction of apoptosis in human A549 cells assessed as morphological changes after 24 hrs by fluorescence microscopy; type: functional, cell-based
Summary of the method: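 A549 cells were treated with DMSO or compound at 1, 5 or 10 µM for 24 h at 37 °C, then photographed under a microscope.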

A549 [10] = assay: Cell cycle arrest in human A549 cells assessed as accumulation at G1 phase at 0.1 uM after 24 hrs by flow cytometry; type: functional; summary of the method: as §1
A549 [11] = assay: Cell cycle arrest in human A549 cells assessed as accumulation at G2/M phase at 5.0 uM after 24 hrs by flow cytometry; type: functional; summary of the method: as §1
[12] = Antiproliferative activity against human HepG2(2.2.1) cells after 72 hrs by XTT assay; type: functional; conditions: HepG2, 72 h; summary of the method: as §2
A549 [13] = assay: Cell cycle arrest in human A549 cells assessed as accumulation at G1 phase at 5.0 uM after 24 hrs by flow cytometry; type: functional; summary of the method: as §1
[14] = Cytotoxicity against human MRC5 cells after 72 hrs by XTT assay; type: cell-based; summary of the method: as §2
[15] = Antiproliferative activity against human Hep3B cells after 72 hrs by XTT assay; type: functional, Hep 3B2; summary of the method: as §2
A549 [16] = assay: Induction of apoptosis in human A549 cells assessed as DNA fragmentation after 24 hrs by agarose gel electrophoresis; type: functional, cell-based
Summary of the method: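 A549 cells were treated at 1.0, 5.0 or 10.0 µM for 24 h and washed in PBS. Total genomic DNA was isolated with a kit and run on a 2.0% agarose gel in 1× TAE at 100 V.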

A549 [17] = assay: Cell cycle arrest in human A549 cells assessed as accumulation at S phase at 0.1 uM after 24 hrs by flow cytometry; type: functional; summary of the method: as §1
A549 [18] = assay: Cell cycle arrest in human A549 cells assessed as accumulation at G2/M phase at 1.0 uM after 24 hrs by flow cytometry; type: functional; summary of the method: as §1
A549 [19] = assay: Cell cycle arrest in human A549 cells assessed as accumulation at G2/M phase at 0.1 uM after 24 hrs by flow cytometry; type: functional; summary of the method: as §1
A549 [20] = assay: Induction of apoptosis in human A549 cells assessed as PARP cleavage after 24 hrs by Western blot; type: functional, cell-based
Summary of the method: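 Exponentially growing A549 cells were treated for 24 h, then lysed on ice for 30 min in Tris pH 7.5/NP-40 buffer with protease and phosphatase inhibitors. Protein was measured by Bradford, and 20 µg was resolved on 10% SDS–PAGE and transferred to PVDF. Blots were blocked in 5% milk, probed with anti-PARP (1:1000, 2 h) then HRP anti-rabbit (1:5000, 30 min), and reprobed for β-actin as a loading check.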

A549 [21] = assay: Induction of apoptosis in human A549 cells assessed as microtubule network damage at 10.0 uM after 24 hrs by immunofluorescence; type: functional, cell-based; summary of the method: as §3
A549 [22] = assay: Cell cycle arrest in human A549 cells assessed as accumulation at subG1 phase at 1.0 uM after 24 hrs by flow cytometry; type: functional; summary of the method: as §1
A549 [23] = assay: Cell cycle arrest in human A549 cells assessed as accumulation at subG1 phase at 0.1 uM after 24 hrs by flow cytometry; type: functional; summary of the method: as §1
A549 [24] = assay: Cell cycle arrest in human A549 cells assessed as accumulation at G2/M phase at 10.0 uM after 24 hrs by flow cytometry; type: functional; summary of the method: as §1
A549 [25] = assay: Cell cycle arrest in human A549 cells assessed as accumulation at G1 phase at 10.0 uM after 24 hrs by flow cytometry; type: functional; summary of the method: as §1
A549 [26] = assay: Cell cycle arrest in human A549 cells assessed as accumulation at S phase at 10.0 uM after 24 hrs by flow cytometry; type: functional; summary of the method: as §1
A549 [27] = assay: Cell cycle arrest in human A549 cells assessed as accumulation at subG1 phase at 10.0 uM after 24 hrs by flow cytometry; type: functional; summary of the method: as §1

SMILES	GI50 (A549 [3])	GI50 (HepG2)	GI50 [2]	GI50 [12]	GI50 at 72 h [14]	GI50 [15]	also measured
CN(C)CCCOc1ccc(-c2nc3ccc(OCCCN(C)C)cc3c3c2-c2ccc(OCCCN(C)C)cc2C3=O)cc1	0.68 µM	0.6 µM	5.18 µM	4.25 µM	6.2 µM	4.44 µM	Activity (A549 [1]): 17.1%; Activity (A549 [4]): 12.3%; Activity (A549 [5]): 13.6%; Activity (A549 [6]): 75%; Activity (A549 [7]): Active; Activity (A549 [8]): Active; Activity (A549 [9]): Active; Activity (A549 [10]): 73.9%; Activity (A549 [11]): 15.8%; Activity (A549 [13]): 71.9%; Activity (A549 [16]): Active; Activity (A549 [17]): 16.3%; Activity (A549 [18]): 11%; Activity (A549 [19]): 9.8%; Activity (A549 [20]): Dose-dependent effect; Activity (A549 [21]): Active; Activity (A549 [22]): 2%; Activity (A549 [23]): 1.5%
O=C1c2cc(OCCN3CCCCC3)ccc2-c2c(-c3ccc(OCCN4CCCCC4)cc3)nc3ccc(OCCN4CCCCC4)cc3c21	0.81 µM	0.7 µM	6.26 µM	6.07 µM	4.64 µM	5.02 µM	
COc1ccc(-c2nc3ccc(OC)cc3c3c2-c2ccc(OC)cc2C3=O)cc1	> 10 µM	> 10 µM	7.84 µM	> 10 µM	10.2 µM	12.5 µM	Activity (A549 [1]): 1%; Activity (A549 [4]): 14.3%; Activity (A549 [24]): 8.4%; Activity (A549 [5]): 13.2%; Activity (A549 [6]): 78.2%; Activity (A549 [11]): 7.8%; Activity (A549 [25]): 76.9%; Activity (A549 [13]): 77.9%; Activity (A549 [26]): 14.7%; Activity (A549 [18]): 8.6%; Activity (A549 [27]): 1%; Activity (A549 [22]): 0.9%
COc1ccc(-c2nc3ccc(F)cc3c3c2-c2ccc(OC)cc2C3=O)cc1	> 10 µM	> 10 µM	6.44 µM	> 10 µM	> 10 µM	> 10 µM	
CN(C)CCCOc1ccc(-c2nc3ccccc3c3c2-c2ccc(OCCCN(C)C)cc2C3=O)cc1	3.07 µM	4.35 µM	5.35 µM	5.39 µM	3.68 µM	3.05 µM	
CCc1c2c(nc3ccc(OC(=O)N4CCC(N5CCCCC5)CC4)cc13)-c1cc3c(c(=O)n1C2)COC(=O)[C@]3(O)CC [IRINOTECAN]	> 10 µM	5.94 µM	> 10 µM	> 10 µM	77.5 µM	4.73 µM	
O=C1c2cc(OCCN3CCCC3)ccc2-c2c(-c3ccc(OCCN4CCCC4)cc3)nc3ccc(OCCN4CCCC4)cc3c21	0.67 µM	0.62 µM	0.37 µM	3.44 µM	0.71 µM	1.73 µM	
CN(C)CCCOc1ccc(-c2nc3ccc(F)cc3c3c2-c2ccc(O)cc2C3=O)cc1	6.35 µM	5.92 µM	6.13 µM	5.62 µM	4.75 µM	6.72 µM	
CC[C@@]1(O)C(=O)OCc2c1cc1n(c2=O)Cc2cc3c(CN(C)C)c(O)ccc3nc2-1 [TOPOTECAN]	5.98 µM	3.83 µM	> 10 µM	4.95 µM	4.25 µM	0.22 µM	
O=C1c2cc(OCCN3CCCC3)ccc2-c2c(-c3ccc(OCCN4CCCC4)cc3)nc3ccc(F)cc3c21	6.23 µM	4.92 µM	4.3 µM	6.11 µM	5.15 µM	6.24 µM	
CN(C)CCCOc1ccc(-c2nc3ccc(F)cc3c3c2-c2ccc(OCCCN(C)C)cc2C3=O)cc1	3.67 µM	0.61 µM	0.72 µM	0.59 µM	1.86 µM	0.67 µM	
O=C1c2cc(OCCN3CCCCC3)ccc2-c2c(-c3ccc(OCCN4CCCCC4)cc3)nc3ccc(F)cc3c21	6.24 µM	2.82 µM	0.79 µM	3 µM	4.52 µM	0.66 µM	
O=C1c2cc(OCCN3CCCCC3)ccc2-c2c(-c3ccc(OCCN4CCCCC4)cc3)nc3ccccc3c21	5.68 µM	4.32 µM	6.38 µM	6.24 µM	4.34 µM	1.35 µM	
O=C1c2cc(OCCN3CCCC3)ccc2-c2c(-c3ccc(OCCN4CCCC4)cc3)nc3ccccc3c21	3.75 µM	4.03 µM	6.95 µM	6.15 µM	5.31 µM	3.46 µM	
O=C1c2cc(O)ccc2-c2c(-c3ccc(OCCN4CCCCC4)cc3)nc3ccc(F)cc3c21	6 µM	4.78 µM	5.32 µM	6.03 µM	5.91 µM	6.61 µM	
O=C1c2cc(O)ccc2-c2c(-c3ccc(OCCN4CCCC4)cc3)nc3ccc(F)cc3c21	6.63 µM	6.1 µM	5.25 µM	5.69 µM	6.02 µM	6.34 µM	

More lines, main results first:

GI50 (A549 [3])	GI50 (HepG2)	SMILES	GI50 [2]	GI50 [12]	GI50 at 72 h [14]	GI50 [15]	also measured
5.87 µM	5.59 µM	CN(C)CCCOc1ccc(-c2nc3ccccc3c3c2-c2ccc(O)cc2C3=O)cc1	6.39 µM	6.82 µM	4.61 µM	5.34 µM	
4.98 µM	5.51 µM	O=C1c2cc(O)ccc2-c2c(-c3ccc(O)cc3)nc3ccc(O)cc3c21	10.4 µM	6.61 µM	10.3 µM	12.2 µM	
> 10 µM	> 10 µM	O=C1c2cc(O)ccc2-c2c(-c3ccc(O)cc3)nc3ccc(F)cc3c21	5.88 µM	> 10 µM	> 10 µM	9.01 µM	
> 10 µM	> 10 µM	COc1ccc(-c2nc3ccccc3c3c2-c2ccc(OC)cc2C3=O)cc1	> 10 µM	> 10 µM	> 10 µM	> 10 µM	
4.33 µM	4.28 µM	O=C1c2cc(O)ccc2-c2c(-c3ccc(OCCN4CCCC4)cc3)nc3ccccc3c21	7.05 µM	6.06 µM	3.16 µM	3.4 µM	
> 10 µM	9.12 µM	O=C1c2cc(O)ccc2-c2c(-c3ccc(O)cc3)nc3ccccc3c21	> 10 µM	> 10 µM	> 10 µM	> 10 µM	
5.06 µM	4.3 µM	O=C1c2cc(O)ccc2-c2c(-c3ccc(OCCN4CCCCC4)cc3)nc3ccccc3c21	6.55 µM	6.4 µM	3.1 µM	5.4 µM	
